For series [1] the following is noted: cited from earlier work.
For series [2], the system named is HepG2 cells.
Series [3] addresses T1, CYP2D6-overexpressing HepG2 cells (Homo sapiens, UniProt P10635).
The test system of the next series is CYP3A4. To be noted: human liver microsomes. (Liver microsomes are a subcellular fraction often used to study metabolism.)
In another series the target is CYP2C19 (Homo sapiens, UniProt P33261). To be noted: human liver microsomes.
Series [4] relates to CYP1A2-overexpressing HepG2 cells. As to the kind of experiment: Mass spectrometry of perhexiline and metabolites in CYP-overexpressing cells. The class given is in vitro ADME, human. Particulars: 5 μM perhexiline, 24 h.
In series [5] the target is T1, CYP2D6-overexpressing HepG2 cells. The description is as above. Particulars: 5 μM perhexiline, 24 h.
The subject of series [6] is HepG2 cells. As to the kind of experiment: Lactate dehydrogenase. The class given is cell-based, human. Particulars: 2.5-10 μM, 24 h.
In series [7] the test system is HepG2 cells. Briefly: CellTiter-Blue cell viability assay. To be noted: 2.5-10 μM, 24 h.
Series [8] can be described thus: CellTiter-Blue cell viability assay. Particulars: human, HepG2 cells.
The subject of series [9] is ATF6, ERN1, EIF2AK3, ATF4, and DDIT3 mRNA in EV control HepG2 cells. As to the kind of experiment: Quantitative real-time PCR of ER stress genes. It is filed as cell-based, human. To be noted: 10 μM, 24 h. (In general: Real-time PCR tracks product formation cycle by cycle.)
Series [10] addresses T2, CYP3A4-overexpressing HepG2 cells (Homo sapiens, UniProt P08684). It is filed as cell-based.
Series [11] relates to CYP1A2-overexpressing HepG2 cells. Briefly: Perhexiline toxicity endpoints. It is filed as cell-based, human. To be noted: 5–10 μM, 24 h.
The subject of series [12] is Primary human hepatocytes. Briefly: Cellular ATP assay. It is filed as cell-based. Particulars: 24 h.
The test system of series [13] is HepG2 cells. As to the kind of experiment: Caspase 3/7 activity. To be noted: 7.5 or 10 μM, 24 h. The class given is cell-based, human.
Series [14] addresses T2, CYP3A4-overexpressing HepG2 cells. Briefly: Mass spectrometry of perhexiline and metabolites in CYP-overexpressing cells. Particulars: 5 μM perhexiline, 24 h.
Series [15] relates to CYP2C19-overexpressing HepG2 cells. As to the kind of experiment: Perhexiline toxicity endpoints. It is filed as cell-based, human. To be noted: 5–10 μM, 24 h.
Series [16] deals with HepG2 cells. As to the kind of experiment: Cellular ATP assay. The class given is cell-based, human. To be noted: 24 h.
Series [17] relates to HepG2 cells. Briefly: Mitochondrial membrane potential. To be noted: 2.5-10 μM, 24 h. The class given is cell-based, human.
Series [18] has as its target T1, CYP2D6-overexpressing HepG2 cells. The class given is cell-based.
The subject of series [19] is CHOP in EV control HepG2 cells. As to the kind of experiment: Western blot of ER stress marker CHOP. It is filed as cell-based, human. Particulars: EV control cells upon perhexiline treatment. In outline: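 Empty-vector control HepG2 cells seeded at 3 × 10^5 cells/ml in 60 mm plates and treated about 24 h after seeding, with 0.1% v/v DMSO as control. Cells lysed directly in RIPA buffer with protease inhibitor cocktail and total protein quantified. Immunoblotted with primary antibodies against CHOP, using GAPDH as loading reference.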
On the technique in general: A western blot detects proteins with antibodies after separation by electrophoresis.

For series [20], the system named is CYP2C19-overexpressing HepG2 cells. Briefly: Mass spectrometry of perhexiline and metabolites in CYP-overexpressing cells. The class given is in vitro ADME, human. To be noted: 5 μM perhexiline, 24 h.
Setting [21] is: ketoconazole (CYP3A4 inhibitor).

The IC50 is the concentration at which inhibition is half-maximal. A higher IC50 goes with weaker potency in that assay.

T2 sequence (P08684 whole entry): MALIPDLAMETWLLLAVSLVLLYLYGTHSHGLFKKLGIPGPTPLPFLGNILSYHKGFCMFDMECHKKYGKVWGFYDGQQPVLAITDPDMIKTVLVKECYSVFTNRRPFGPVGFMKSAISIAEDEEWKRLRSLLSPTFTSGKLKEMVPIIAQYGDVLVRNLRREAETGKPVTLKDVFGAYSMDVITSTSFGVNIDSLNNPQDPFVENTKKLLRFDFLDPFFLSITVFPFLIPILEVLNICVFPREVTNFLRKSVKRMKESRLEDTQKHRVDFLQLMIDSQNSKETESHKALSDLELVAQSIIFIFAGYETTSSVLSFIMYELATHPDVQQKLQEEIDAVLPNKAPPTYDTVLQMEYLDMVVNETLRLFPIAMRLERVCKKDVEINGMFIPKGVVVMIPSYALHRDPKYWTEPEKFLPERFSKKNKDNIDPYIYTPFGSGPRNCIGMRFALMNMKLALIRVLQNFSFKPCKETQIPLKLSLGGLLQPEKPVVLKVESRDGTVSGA
T1 sequence (P10635 whole entry): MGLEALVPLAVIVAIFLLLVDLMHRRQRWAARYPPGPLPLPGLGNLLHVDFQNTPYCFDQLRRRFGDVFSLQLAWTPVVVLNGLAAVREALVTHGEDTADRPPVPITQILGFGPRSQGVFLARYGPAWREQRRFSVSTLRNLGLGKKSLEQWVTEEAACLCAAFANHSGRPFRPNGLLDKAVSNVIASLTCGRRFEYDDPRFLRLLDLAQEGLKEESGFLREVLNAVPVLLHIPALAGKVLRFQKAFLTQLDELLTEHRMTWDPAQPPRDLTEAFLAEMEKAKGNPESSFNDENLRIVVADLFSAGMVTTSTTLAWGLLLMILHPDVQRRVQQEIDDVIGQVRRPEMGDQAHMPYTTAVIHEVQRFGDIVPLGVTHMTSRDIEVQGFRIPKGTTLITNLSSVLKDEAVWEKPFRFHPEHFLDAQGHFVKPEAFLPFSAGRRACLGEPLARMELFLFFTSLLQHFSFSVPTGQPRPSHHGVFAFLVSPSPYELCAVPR
Chain of CYP2C19 (P33261 whole entry): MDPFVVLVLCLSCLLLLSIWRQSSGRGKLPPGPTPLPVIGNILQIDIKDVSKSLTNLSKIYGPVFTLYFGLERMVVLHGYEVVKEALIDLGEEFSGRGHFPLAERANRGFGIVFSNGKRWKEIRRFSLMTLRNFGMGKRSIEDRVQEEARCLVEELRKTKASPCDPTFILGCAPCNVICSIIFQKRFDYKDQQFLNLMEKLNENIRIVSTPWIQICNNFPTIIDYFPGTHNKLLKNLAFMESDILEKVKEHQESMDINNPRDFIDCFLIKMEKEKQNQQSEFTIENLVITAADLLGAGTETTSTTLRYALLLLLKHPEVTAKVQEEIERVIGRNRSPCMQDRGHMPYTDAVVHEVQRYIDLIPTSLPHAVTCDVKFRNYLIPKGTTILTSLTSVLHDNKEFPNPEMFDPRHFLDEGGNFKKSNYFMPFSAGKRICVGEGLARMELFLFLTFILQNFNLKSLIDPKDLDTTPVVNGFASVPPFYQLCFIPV

As to `C1CCC(C(CC2CCCCN2)C2CCCCC2)CC1` (single isomer, unassigned; (-)) [(−)-perhexiline], the “clearance relative to the other enantiomer” value in [1] (attributed to CYP2D6-mediated metabolism, ref Davies et al. 2008) was “higher clearance rate”.
Compound `OC1CCC([C@@H](CC2CCCCN2)C2CCCCC2)CC1` (stereo in doubt) [cis-OH-Phx] gave an IC50 with HepG2 cells [2] of 90 µM.
Turning to `O[C@H]1CC[C@H](C(CC2CCCCN2)C2CCCCC2)CC1` (stereo partly drawn) [M1, trans-OH-Phx-1], the “increase of M1 compared to EV control cells” value in series [3] is 2.6 fold.
With `CC(=O)N1CCN(c2ccc(OCC3COC(Cn4ccnc4)(c4ccc(Cl)cc4Cl)O3)cc2)CC1` (stereo not shown) [ketoconazole], in the series with CYP3A4 (ketoconazole 2 μM, perhexiline 30 μM), the “suppression of formation of M3 (trans-OH-Phx-2)” value was “up to 80%”. Further, in the series with CYP3A4 (setting [21]), the “effect on formation of M1 (trans-OH-Phx-1)” value is on record as “reduced” and the “effect on formation of M5 (cis-OH-Phx)” value is “did not have effect”.
On to `C=C(C)[C@@H]1CCC2=CC(=O)C[C@@H](C)[C@]2(C)C1` [nootkatone], for which the “effect on the formation of M1, M3, and M5” value at CYP2C19 (nootkatone 10 μM (CYP2C19 inhibitor)) was “did not show significant effect”. Also, the “effect on the relative abundance of trans-OH-Phx” value on CYP2C19 (nootkatone (CYP2C19 inhibitor)) was “little effect”.
As for `C1CCC(C(CC2CCCCN2)C2CCCCC2)CC1` (stereo not shown) [perhexiline], the “parent perhexiline level vs EV control” value in series [4], in series [14] and in series [20] was “significant reduction” in each case. Also, the “amount of parent perhexiline relative to EV control” value in series [5] amounted to 1%. Besides, the LDH release entry in the series with HepG2 cells [6] is “concentration-dependent increase”. Further, in the series with HepG2 cells [7], the cell viability entry is recorded as “significant decrease”. In series [8], this compound registered an IC50 at 24 h of 8 µM. Also, the “mRNA levels of ATF6, ERN1, EIF2AK3, ATF4, and DDIT3 (fold change vs DMSO)” value in series [9] was “significantly elevated”. In series [10], the “caspase 3/7 activities, EV control vs CYP3A4 cells” value is “little difference”. Moreover, the “effect in JC-1 staining vs EV control” value in series [10] is “marginal protective effect”. For the same compound, the “protective effect on ATP levels and LDH release vs EV control” value in series [10] (5–10 μM, 24 h) is recorded as “little protective effect”; in series [11] it was “little protective effect”; in series [15], “little protective effect”. Besides, in series [12] (hepatic cells, concentrations ranged from 2.5 μM to 15 μM), the “concentration at which cytotoxicity was observed starting” value stood at 5 µM. For the same compound, the “lowest concentration at which a decrease in ATP was observed” value in [12] (primary human hepatocytes, 5 to 15 μM) was found to be 5 µM. In addition, the “plasma perhexiline beyond 24 h after a single administration” value in series [1] (known extensive metabolizers, ref Cooper et al. 1987) is recorded as “undetectable”. Further, the “caspase 3/7 activity” value with HepG2 cells [13] is given as “increase”. Also, the “cellular ATP levels at 10 μM” value in the series on HepG2 cells [16] (10 μM) is listed as “largely depleted”. In addition, the “cellular ATP levels” value in the series on HepG2 cells [16] (2.5–10 μM) is on record as “concentration-dependent decrease”. Moreover, the “mitochondrial membrane potential level (JC-1)” value in the series on HepG2 cells [17] is recorded as “significant concentration-dependent decrease”. Further, the “perhexiline-induced increase in CHOP protein vs EV control” value in series [18] is “greatly reduced”. Further, the “perhexiline-induced increase in ER stress gene mRNA vs EV control” value in [18] (10 μM, 24 h) is “drastically attenuated”. The “perhexiline-induced increase in caspase 3/7 vs EV control” value in series [18] (24 h) is on record as “abolished”. Further, the CHOP protein level entry in series [19] is “markedly increased”.
As for `O[C@H]1CC[C@H](C(CC2CCCCN2)C2CCCCC2)CC1` (stereo partly drawn) [trans-OH-Phx], in series [1] (most patients, ref Amoah et al. 1986, Cooper et al. 1984, 1987), the “plasma trans-OH-Phx level post-dosage” value is recorded as “undetectable”. Besides, the concentration for half-maximal inhibition (IC50) with HepG2 cells [2] was 56 µM.

Values taken from PMC10395006 (Archives of toxicology, 2022).
